The source of these data is ChEMBL document CHEMBL4513216, “Probing the Open Global Health Chemical Diversity Library for Multistage-Active Starting Points for Next-Generation Antimalarials” (ACS Infect Dis, 2020).

The data set can be described thus: Toxicity liver stage against HepG2, at 10uM. The class given is cell-based. On the set-up: test concentration 10 uM, cell line HepG2-A16-CD81EGFP. The following applies: human, HepG2-A16-CD81EGFP cells; read-out: INHIBITION
In short, it runs like this:
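Uninfected HepG2-A16-CD81EGFP cells, 3 × 10^3 per well, 1536-well, plated on prespotted compound at 10 μM final, parasite-free screening media added to match infected plates; puromycin 10 μM positive, DMSO 0.5% negative; run in parallel with 48 h PbLuc assay at 37 °C, 5% CO2; viability by CellTiter-Glo luminescence, normalized to controls.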
Regarding `CCN1CCN(C(C)CNC(=O)Nc2nnc(C)s2)CC1` (stereo not drawn), the cytotoxicity at 10 µM is -12.2%.

Take `Cc1cc(C)n2c(CCCNS(=O)(=O)c3ccccc3)nnc2n1`: the cytotoxicity at 10 µM came to 1.18%.

For the compound `COCCN1C[C@H]2CCN(C(=O)Nc3ccccc3C)CC[C@H]2S1(=O)=O`, the cytotoxicity at 10 µM is 0.64%.

As for `COc1cccc(N2CC3(CCN(c4cc(OC)ncn4)C3)CC2=O)c1` (stereo not drawn), the cytotoxicity at 10 µM is 21.7%.

Regarding `CN(C)C(=O)CNC(=O)c1nc2c(s1)CCCN2Cc1ccccc1`, the cytotoxicity at 10 µM was found to be 8.13%.

Take `CC(=O)N1CCCc2sc(C(=O)Nc3ccc(C)nc3)nc21`: the cytotoxicity at 10 µM is 7.46%.

Consider `O=C(NC1CCCC1)c1nc2c(o1)CN(C(=O)CO)C2`, for which the cytotoxicity at 10 µM was 10%.

For the compound `CS(=O)(=O)N1CCC2(CC1)CC(OCC1CCOCC1)CO2` (stereo not drawn), the cytotoxicity at 10 µM came to 8.16%.

`CCS(=O)(=O)N1CC[C@H]2OCC[C@@]2(c2nnc(C)o2)C1`: the cytotoxicity at 10 µM is 7.95%.

For the compound `Cc1noc(C2CN(S(=O)(=O)C3CC3)Cc3ccnn3C2)n1` (stereo not drawn), the cytotoxicity at 10 µM was 7.19%.

As for `CC1=N[C@@]2(CC[C@@H]3CN(C(=O)NC(C)C)C[C@@H]32)C(=O)N1CC(C)C`, the cytotoxicity at 10 µM came out at 7.74%.

For the compound `CCc1nc(C#N)c(N2CCC(c3nc(-c4ccccc4)no3)CC2)o1`, the cytotoxicity at 10 µM was found to be 0.689%.

For `Cc1oc(-c2nc(C#N)c(NC(C)C)o2)cc1S(=O)(=O)N1CCCC1`, the cytotoxicity at 10 µM worked out at 5.61%.

For `COc1ccc2c(ccn2CCN)c1`, the cytotoxicity at 10 µM was -0.73%.

Take `Cn1cc(CN2CCCn3cnc(COCC4CC4)c3C2)cn1`: the cytotoxicity at 10 µM was -6.66%.

Turning to `CCC(=O)N1CCCCC1c1nc(O)c2c(n1)CN(C(=O)C1CC1)CC2` (stereo not drawn), the cytotoxicity at 10 µM was 1.23%.

For `NC(=O)N1CCC(NCc2cc(Br)ccc2Cl)CC1`, the cytotoxicity at 10 µM is -6.43%.

On to `Cc1ncncc1C(=O)N1CCCN(Cc2ncc(Cl)n2C)CC1`, for which the cytotoxicity at 10 µM was found to be 6.45%.

For the compound `Cc1ccccc1C(C#N)NC(=O)c1cccc2c1OCCO2` (stereo not drawn), the cytotoxicity at 10 µM was -3.38%.

For the compound `CC(C)N1CCC(O)(CNC(=O)CC2OCCc3ccccc32)CC1` (stereo not drawn), the cytotoxicity at 10 µM was 5.02%.

Turning to `CC(Oc1cc(Cl)cc(Cl)c1)C(=O)NCCS(N)(=O)=O` (stereo not drawn), the cytotoxicity at 10 µM is -11.7%.

`FCCOc1cccc(NCc2c[nH]nc2-c2cccnc2)c1`: the cytotoxicity at 10 µM turned out to be 1.14%.

On to `COC(=O)c1sc2cccc(F)c2c1CNC(=O)C1CC1`, for which the cytotoxicity at 10 µM is -11.4%.

Regarding `Cc1cccc(C)c1NC(=O)CN(C)C(C)c1nc(C(C)(C)C)no1` (stereo not drawn), the cytotoxicity at 10 µM is -6.85%.

On to `CCCn1nc2c(cc1=O)CN(Cc1nc(C)c3ccccc3n1)CC2`, for which the cytotoxicity at 10 µM was -2.45%.

As to `Cn1nc2c(cc1=O)CN(c1ncnc3ccsc13)CC2`, the cytotoxicity at 10 µM was 9.3%.

Regarding `c1ccc(-c2cnc(CNC3CCc4ncnn4C3)o2)cc1` (stereo not drawn), the cytotoxicity at 10 µM was -3.78%.

For `O=C(CN1CCOc2ccc(Cl)cc21)NCCCn1ccnc1`, the cytotoxicity at 10 µM is -7.49%.

Take `CC(C)Cc1nc(CN(C)CCOc2ccccc2F)no1`: the cytotoxicity at 10 µM was -0.731%.

For `CSCC(C)CNC(=O)N1CCSC(C)(C)C1` (stereo not drawn), the cytotoxicity at 10 µM turned out to be 0.873%.

As to `COCCCN(Cc1ccc(F)cc1Cl)C1CCS(=O)(=O)C1` (stereo not drawn), the cytotoxicity at 10 µM was found to be 13.7%.

In the case of `Cn1c(CC2CCS(=O)(=O)C2)nnc1SCCOc1ccccc1F` (stereo not drawn), the cytotoxicity at 10 µM was -6.82%.

Turning to `COc1cccc(CN(C)S(=O)(=O)N2CCOCC2)c1`, the cytotoxicity at 10 µM is -8.62%.

With `CS(=O)(=O)NCC1CCCCN1C(=O)Nc1cccnc1N1CCCC1` (stereo not drawn), the cytotoxicity at 10 µM was -3.45%.

For `Cc1ccc(S(=O)(=O)NC(=O)c2c(C)noc2C(C)C)cc1C`, the cytotoxicity at 10 µM was -9.11%.

Regarding `O=C(NC1CC2(CCN(CCO)CC2)Oc2ccccc21)c1csnn1` (stereo not drawn), the cytotoxicity at 10 µM was -101%.

Turning to `Cn1cc(CN2Cc3cn(C)nc3C(COCC3CC3)C2)cn1` (stereo not drawn), the cytotoxicity at 10 µM is -69.8%.

In the case of `Cc1nc(CN2C(=O)CC[C@@H]3[C@H]2CCN3C(=O)c2ccno2)cs1`, the cytotoxicity at 10 µM was -82.7%.

Turning to `Cn1cccc1C(=O)N1CCc2ncnc(N3CCOCC3)c2CC1`, the cytotoxicity at 10 µM is -74.3%.

As to `O=C(c1cccs1)N1CC[C@H]2[C@@H]1CCC(=O)N2c1cccnc1`, the cytotoxicity at 10 µM was -74.3%.

As to `Cc1ccc(CN2CCCC23CCN(S(=O)(=O)c2ccccc2)C3)o1` (stereo not drawn), the cytotoxicity at 10 µM amounted to 0.642%.

Take `CN1C(=O)C2(CCN(CCO)C2)c2ccccc21` (stereo not drawn): the cytotoxicity at 10 µM was 5.84%.

In the case of `COc1ccc(CCCN2C(=O)O[C@@H]3CN(C4CCOCC4)C[C@@H]32)cc1`, the cytotoxicity at 10 µM is -1.47%.

Regarding `CCN(C)CC(=O)N1CCN(Cc2ccccc2)[C@@H]2CS(=O)(=O)C[C@@H]21`, the cytotoxicity at 10 µM was -5.18%.

Consider `N#Cc1ccccc1C(=O)N1C[C@@H](CN2CCOCC2)[C@@H](CO)C1`, for which the cytotoxicity at 10 µM was -1.06%.

`Cc1csc(CN(C)C(=O)c2cccc(CCC(C)(C)O)c2)n1`: the cytotoxicity at 10 µM was -2.32%.

As to `Cc1ccc(C(=O)N2CCC(c3nccn3Cc3ccncc3)CC2)s1`, the cytotoxicity at 10 µM was 1.2%.

With `CCOCc1nc2c(c(N3CCCn4nc(C)cc4C3)n1)CCNCC2`, the cytotoxicity at 10 µM is 11.3%.

Consider `COc1cccc(-c2noc(-c3ccc(NCC(C)C)nc3)n2)c1OC`, for which the cytotoxicity at 10 µM is -12.2%.

In the case of `Cc1cnc(C(=O)N2CCN(C(=O)C(C)C)[C@@H]3CS(=O)(=O)C[C@@H]32)cn1`, the cytotoxicity at 10 µM came to 7.91%.

On to `CCC[C@H]1CN(S(C)(=O)=O)C[C@@H]1NC(=O)COC(C)C`, for which the cytotoxicity at 10 µM was -1.09%.

For the compound `COCCN(CC(N)=O)CC1CCCN(C2Cc3ccccc3C2)C1` (stereo not drawn), the cytotoxicity at 10 µM is -3.01%.

Regarding `O=C(CCC1CCN(C2CSCCSC2)CC1)NCC1CCCO1` (stereo not drawn), the cytotoxicity at 10 µM stood at 6.5%.

As to `CC(=O)NCC1CCC2(CCN(c3ncnc4oc(C)nc34)CC2)O1` (stereo not drawn), the cytotoxicity at 10 µM was 1.32%.

Regarding `Cc1nccc(N2CCC(=O)N(Cc3ccc(F)cc3)C(C(C)C)C2)n1` (stereo not drawn), the cytotoxicity at 10 µM is -0.449%.

For the compound `Cc1noc(C(C)C)c1C(=O)NCc1cccnc1`, the cytotoxicity at 10 µM stood at 3.93%.

Turning to `Cc1oc(C(=O)O)cc1S(=O)(=O)Nc1ccccc1F`, the cytotoxicity at 10 µM was -2.8%.

As for `CC(C(=O)NCCN1CCN(C)CC1)n1cncn1` (stereo not drawn), the cytotoxicity at 10 µM stood at 0.449%.

For `CC(NC(=O)CSCC#N)c1ccc(Cl)cc1` (stereo not drawn), the cytotoxicity at 10 µM was -2.13%.

On to `Cc1cc(C)n(C2CCCN(C(=O)c3csc(C4CC4)n3)C2)n1` (stereo not drawn), for which the cytotoxicity at 10 µM is -2.51%.

As to `Cc1ncc2c(n1)CN(CC(=O)Nc1nnc(C)s1)CC2`, the cytotoxicity at 10 µM came to 0.153%.

For `Cc1cc(C)n(-c2ccc(CNCc3ccc(C)o3)cn2)n1`, the cytotoxicity at 10 µM is -6.57%.

Regarding `COc1cc(C(=O)NCc2ccc3c(c2)CCCN3C)cc(OC)c1Br`, the cytotoxicity at 10 µM was -6.69%.

On to `Cc1sc(-c2ccco2)nc1C(=O)N1CCCC1Cn1cccn1` (stereo not drawn), for which the cytotoxicity at 10 µM was -11.2%.

For `CCc1nccn1C1CCCN(C(=O)c2ccc3c(c2)OCO3)C1` (stereo not drawn), the cytotoxicity at 10 µM was -12.6%.

As to `CC(C)(C)c1nc(CN(Cc2cccs2)C2CCS(=O)(=O)C2)no1` (stereo not drawn), the cytotoxicity at 10 µM is -3.63%.

`COc1ccc(C2=CCN(C(=O)C3CCN(C)C(=O)C3)CC2)cc1` (stereo not drawn): the cytotoxicity at 10 µM is -9.09%.

As to `Cc1nc(CN(Cc2ccccc2)C2CCS(=O)(=O)C2)oc1C` (stereo not drawn), the cytotoxicity at 10 µM is -8.13%.

`N#Cc1ccc(F)c(CN2CCCC2Cn2cnc3ccccc32)c1` (stereo not drawn): the cytotoxicity at 10 µM was found to be 0.224%.

Turning to `Cc1noc(CN(Cc2ccc3c(c2)OCO3)Cc2ccc(C)o2)n1`, the cytotoxicity at 10 µM was -0.194%.

In the case of `Cc1nnc(C(C)N2CCN(Cc3ccc4c(c3)OCO4)CC2)o1` (stereo not drawn), the cytotoxicity at 10 µM was -11.6%.

As to `Cc1nc(N2CCN(C(=O)c3ccsc3)CC2)c2cnn(C)c2n1`, the cytotoxicity at 10 µM is -10.6%.

`COCc1cccc(CNC(=O)CN2CCCC2c2noc(C)n2)c1` (stereo not drawn): the cytotoxicity at 10 µM was 0.762%.

For the compound `CC(Cn1ccnc1)NC(=O)C1(c2ccc3c(c2)OCCO3)CCCC1` (stereo not drawn), the cytotoxicity at 10 µM was -2.5%.

As to `c1ccc(CN2CCCC2Cn2cncn2)nc1` (stereo not drawn), the cytotoxicity at 10 µM is -10.8%.

As to `CN1CCOC(CNCc2coc(-c3cccs3)n2)C1` (stereo not drawn), the cytotoxicity at 10 µM is -3.71%.

For the compound `Cc1nc(C)n(CC2CCCCN2CC(=O)NC2CCOCC2)n1` (stereo not drawn), the cytotoxicity at 10 µM was -9.32%.

As for `Cc1cc(C)cc(N(C)S(=O)(=O)c2cc(C(=O)O)cs2)c1`, the cytotoxicity at 10 µM was -10.4%.

For `Cc1nccn1C1CCCN(C(=O)c2ccc3c(c2)NC(=O)CO3)C1` (stereo not drawn), the cytotoxicity at 10 µM was -11.5%.

For the compound `Cc1noc(C)c1C(=O)N1C[C@H]2CCC[C@@]2(COc2ccccn2)C1`, the cytotoxicity at 10 µM is -5.53%.

With `CN(C)Cc1n[nH]c2c1CCN(Cc1cccs1)C2`, the cytotoxicity at 10 µM is 1.63%.

On to `CC(C)N1C[C@@H]2CN(C(=O)NCc3ccccc3)CCC[C@]2(C(=O)O)C1`, for which the cytotoxicity at 10 µM amounted to 9.37%.

Consider `Cc1cc(CN2CC[C@H]3C[C@H](C(=O)N4CCC(C)CC4)O[C@H]3C2)no1`, for which the cytotoxicity at 10 µM was determined as 1.34%.

Regarding `O=C(NCc1ccccn1)[C@@]12CCO[C@@H]1CCN(C1CCCC1)C2`, the cytotoxicity at 10 µM was -105%.

On to `O=C(c1cccnc1)N1CC[C@H](OCC2CC2)[C@@H]1Cc1cccnc1`, for which the cytotoxicity at 10 µM is -0.53%.

On to `Cc1noc(C)c1CN1CCOCC12CCN(c1cnccn1)CC2`, for which the cytotoxicity at 10 µM was -101%.

In the case of `CN1CCN(C(=O)[C@@H]2CC[C@@H]3[C@@H](CCN3c3ncccn3)O2)CC1`, the cytotoxicity at 10 µM was determined as 7.13%.

`Cn1cc(CN2C[C@@H]3COC[C@]3(CNC(=O)c3ccsc3)C2)cn1`: the cytotoxicity at 10 µM is -0.0273%.

On to `O=C(COC[C@@]12CCC[C@@H]1CN(C1CCCC1)C2)N1CCCC1`, for which the cytotoxicity at 10 µM was -112%.

As to `c1cnc(N2CCC3(CCN(CC4CCOC4)C3)CC2)nc1` (stereo not drawn), the cytotoxicity at 10 µM is -0.877%.

As to `COCCN1CCC2(CCN(c3ncccn3)CC2)C1=O`, the cytotoxicity at 10 µM worked out at 3.47%.

As to `COCCN1C(=O)[C@@H]2CC[C@H]1CN(C(=O)CCc1n[nH]c(C)c1C)C2`, the cytotoxicity at 10 µM was determined as 13.5%.

`Cc1ncc(C(=O)N2C[C@@H]3CC[C@H]2CN(S(=O)(=O)N(C)C)C3)c(C)n1`: the cytotoxicity at 10 µM amounted to 16.9%.
